Publication PMC5815365 (Molecular pharmaceutics, 2016)
Where “and” joins values, the source holds several entries; their conditions need not be identical. Equal values may be shown once. Where a name gives a salt, the structure may show the parent alone. Read-outs that look alike come from different tables or passages of the source.

How the values were obtained:
[1] = system: MCF-7 xenografts; assay: Ex vivo dye biodistribution analysis by NIRF of harvested tumors and organs; type: in vivo, mice; settings: day 2 of injection
Method in brief: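 Ovariectomized female athymic mice carried mammary fat-pad MCF-7 xenografts (5 million cells in Matrigel, estradiol:cholesterol 1:3 implants), grown to about 150 mm3. A separate cohort received 17 nmol dye i.p. After IVIS imaging, mice were killed by ketamine/xylazine overdose at each time point. Tumor, muscle, liver, lung, heart, kidneys and skin were rinsed, dried and IVIS-imaged; organ ROIs were normalized to tumor volume.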

[2] = system: MCF-7 xenografts; assay: In vivo NIRF imaging of tumor uptake in nude mice bearing MCF-7 xenografts; settings: for retention of fluorescence in tumors: two days after injection
Method in brief: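 Nude mice with estradiol-supported MCF-7 mammary fat-pad xenografts (about 150 mm3) received 17 nmol dye i.p. (n = 3). They were imaged under 2% isoflurane at serial time points up to 8 days on IVIS (Ex 740/Em 820 nm, auto exposure, F-stop 2). Tumor ROI radiance (p/s/cm2/sr) was background-subtracted using another body region and normalized to tumor volume.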

[3] = Partition coefficient in n-octanol and water, measured by NIR fluorescence; type: physicochemical; settings: octanol–water partitioning measured with NIRF
Method in brief: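 Compound (5 nmol) was shaken 10 min in 0.6 mL n-octanol plus 0.6 mL water (final 4.15 μM, within the linear fluorescence range), then centrifuged at 10,000 rpm for 5 min. Triplicate 100 μL aliquots of each layer were imaged on IVIS (Ex/Em 745/820 nm) as ROI average radiance. log P = log(octanol/water intensity), corrected by a per-probe solvent factor; mean and SD reported.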

[4] = Cell viability / growth inhibition in benign breast epithelial cells; type: cell-based; settings: human, MCF-10A cells (benign breast epithelial cells)
[5] = system: LTED cells; assay: Cell viability / growth inhibition by cell number count; type: cell-based, human
Method in brief: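 LTED cells (MCF-7-derived, phenol red-free medium, charcoal-dextran stripped FBS) seeded at 60,000/well in 6-well plates and grown 2 days at 37 °C. They were then exposed to test compound for 2–5 days with 0.1% final ethanol or DMSO vehicle. Cells were saline-rinsed, nuclei released with HEPES–MgCl2 and ZAP (ethylhexadecyldimethylammonium bromide/acetic acid) and Coulter-counted. Three independent repeats, normalized to 100% viability; dose–response curves gave IC50.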

Row | fluorescence intensity in tumor tissue compared to muscle [1] | time of peak uptake (NIRF) ([2]; 17 nmol/mouse) | fluorescence intensity disappeared ([2]; 8 days after injection) | retention of fluorescence in tumors ([2]; 17 nmol/mouse) | log P [3] | Structure (SMILES) | viability at 2 days, 50 µM [4] | IC50 ([5]; Homo sapiens, read-out: IC50 (cell growth inhibition), LTED cells) | IC50 ([5]; read-out: IC50 (cell growth inhibition), LTED cells) | inhibition of cells ([5]; up to 75 μM)
1 | 8.6 fold | about 30 h | 80% | retained in the tumors | 0.49 | CC1(C)C(=CC=C2CCCC(C=CC3=[N+](CCCCS(=O)(=O)[O-])c4ccccc4C3(C)C)=C2Cl)N(CCCCCC(=O)O)c2ccccc21 [Compound 5, 3H-Indolium, 2-[2-[3-[2-[1-(5-Carboxypentyl)-1,3-dihydro-3,3-dimethyl-2H-indol-2-ylidene]ethylidene]-2-chloro-1-cyclohexen-1-yl]ethenyl]-3,3-dimethyl-1-(4-sulfobutyl) Inner Salt] | – | – | – | –
2 | 6.3 fold | – | – | retained in the tumors | −1.13 | CC1(C)C(/C=C/C2=C(Cl)C(=C\C=C3/N(CCCS(=O)(=O)[O-])c4ccccc4C3(C)C)/CCC2)=[N+](CCCS(=O)(=O)[O-])c2ccccc21.[Na+] [Compound 6, 3H-indolium, 2-[2-[2-chloro-3-[[1,3-dihydro-3,3-dimethyl-1-(3-sulfopropyl)-2H-indol-2-ylidene]ethylidene]-1-cyclohexen-1-yl]ethenyl]-3,3-dimethyl-1-(3-sulfopropyl)-, inner salt, sodium salt] | – | – | – | –
3 | 4.5 fold | – | – | retained in the tumors | 1.35 | CC1(C)C(/C=C/C2=C(Cl)C(=C/C=C3\N(CCCCCC(=O)O)c4ccccc4C3(C)C)/CCC2)=[N+](CCCCCC(=O)O)c2ccccc21 [Compound 7] | – | – | – | –
4 | – | – | – | – | – | CC(C)=CCC/C(C)=C/CC/C(C)=C/CSc1ccccc1C(=O)O [FTS, S-trans-trans-farnesylthiosalicylic acid] | ~100% | ~51.3 µM | ~51.8 µM and < 50 µM | 70–75%
